This is a sample that favours compounds with a hit; in the whole collection about 1.7% have one here.
EBNA-1 inhibitor: EBNA-1 DNA-binding inhibitors, primary screen, biochemical, fluorescence polarization. inhibition, % at 14.8 µM. AID 1950, 2009. 300,000 compounds, 0.34% hits; in the data active means inhibition above about 28%
UBC13 inh: UBC13 polyubiquitin chain formation inhibitors, primary screen, biochemical, TR-FRET, uHTS; Ubiquitin-conjugating enzyme E2 N (Homo sapiens), P61088; inhibition, % at 20 µM; 330,000 compounds, 0.47% hits; in the data active means inhibition above about 45%, passing the limit was not always enough
Target sequence (P61088 whole entry, looked up): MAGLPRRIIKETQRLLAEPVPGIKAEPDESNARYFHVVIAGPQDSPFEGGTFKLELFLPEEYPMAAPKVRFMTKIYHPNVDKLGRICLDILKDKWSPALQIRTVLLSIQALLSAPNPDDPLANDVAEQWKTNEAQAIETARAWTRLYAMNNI
PREPL inhibitor: PREPL enzyme inhibitors, primary screen, biochemical, fluorescence polarization; recombinant PREPL, fluorescence polarization activity-based probe; Prolyl endopeptidase-like (Homo sapiens), Q4J6C6; 320,000 compounds, 0.68% hits; inhibition, % at 5.96 µM; in the data active means inhibition above about 43%
ZTA DNA inh: counter-screen for EBNA-1 inhibitors: inhibitors of Epstein-Barr virus ZTA; P03206; ZTA-DNA binding, fluorescence polarization; inhibition, % at 11 µM; 320,000 compounds, 0.15% hits; AID 2234; in the data active means inhibition above about 33%
Target sequence (P03206 whole entry, looked up): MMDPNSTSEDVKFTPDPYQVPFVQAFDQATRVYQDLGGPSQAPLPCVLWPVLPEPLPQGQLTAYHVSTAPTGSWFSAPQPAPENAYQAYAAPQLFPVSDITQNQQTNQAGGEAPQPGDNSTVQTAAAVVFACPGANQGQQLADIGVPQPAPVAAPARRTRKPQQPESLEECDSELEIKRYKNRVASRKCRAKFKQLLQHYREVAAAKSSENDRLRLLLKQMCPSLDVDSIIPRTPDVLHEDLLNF
Apaf-1 inh: inhibitors of human Apaf-1 apoptosome, primary screen, biochemical, DEVD-Rh110 fluorescence, uHTS; inhibition, % at 20 µM; 330,000 compounds, 0.71% hits; reconstituted apoptosome caspase-3 activity; Apoptotic protease-activating factor 1 (Homo sapiens), O14727; active means inhibition of at least 40% at 20 µM
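Material: reconstituted apoptosome with Apaf-1, cytochrome c, caspase-9, procaspase-3, dATP / Buffer or medium: pH 7.5 Hepes buffer with CHAPS, BSA, DTT / Also added: cytochrome c with DEVD-Rh110 / Schedule: compound with Apaf-1, dATP, procaspase-3 30 min, then 50 min reaction, room temperature / Technique: rhodamine 110 fluorescence at Ex 480/Em 540 nm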
EBNA-1 inh conf: EBNA-1 DNA-binding inhibitors, retest, confirmation, biochemical, fluorescence polarization, triplicate; shares compounds with EBNA-1 inhibitor; Recombinant EBNA-1 DBD, Cy5-DNA fluorescence polarization; inhibition, % at 14.8 µM; 830 compounds, 35% hits; AID 2292, 2010;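 active means mean inhibition across replicates above a set limit taken from the earlier primary screen, cut at about 28% in these data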
ZTA counter trip: EBV Zta DNA binding inhibitors, counter-screen for EBNA-1 inhibitor project, biochemical, fluorescence polarization, triplicate; shares compounds with EBNA-1 inhibitor; Zta-ZRE DNA binding, Cy5 fluorescence polarization; inhibition, % at 11.1 µM; 830 tested, under 10 active;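 active means mean inhibition over triplicates above a set limit taken from the primary EBNA-1 screen, cut at about 37% in these data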;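 further: purified full length Zta protein with Cy5 labeled ZRE DNA probe; inhibitors lower polarization by freeing the labeled DNA probe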
Each line names hits and unclear results; the compound was inactive in the other large screens (follow-up assays come after a bar, where shown).

O=Cc1cccc2ccc3cccc(C(=O)O)c3c12	none
O=C1C(NS(=O)(=O)c2cccs2)=C(N2CCOCC2)C(=O)c2ccccc21	none
CCc1c(C)sc2nc(SCC(=O)Nc3cc(C)on3)n(CCOC)c(=O)c12	EBNA-1 inhibitor 34 | EBNA-1 inh conf inactive | ZTA counter trip inactive
O=C(NCc1ccccc1Cl)C1CCC(CNc2nc(=S)[nH]c3ccccc23)CC1 (stereo not given)	none
C/C(=N\N1CCN(c2ccc(Cl)cc2)CC1)c1cccc([N+](=O)[O-])c1	none
O=C(NCCC1=CCCCC1)C1CCC(CNc2nc(=S)[nH]c3ccccc23)CC1 (stereo not given)	EBNA-1 inhibitor 32 | EBNA-1 inh conf inactive | ZTA counter trip inactive
COc1ccc(-c2ccc(C#N)c(SCC(=O)NCCc3ccccc3)n2)cc1OC	EBNA-1 inhibitor 28 | EBNA-1 inh conf inactive | ZTA counter trip inactive
COc1ccc(C(=O)NNC(=O)CSc2nnc(COc3ccc4ccccc4c3)n2C)cc1	EBNA-1 inhibitor 82 | EBNA-1 inh conf 36 | ZTA counter trip inactive
Cc1nnc(N/N=C\c2ccc(-c3ccccc3[N+](=O)[O-])o2)n1N	none (no result: UBC13 inh, Apaf-1 inh)
COC(=O)C1=C(C)N(Cc2ccccc2)C(=NCc2ccco2)N[C@H]1c1cccc(F)c1	none (no result: EBNA-1 inhibitor, ZTA DNA inh)
CCCCNC(=O)C1CCC(CNc2nc(=S)[nH]c3ccccc23)CC1 (stereo not given)	none
COc1ccc(Cc2nnc(NC(=O)Nc3ccccc3)s2)cc1OC	EBNA-1 inhibitor 60 | EBNA-1 inh conf inactive | ZTA counter trip inactive
O=C(NCCc1ccc(Cl)cc1)C1CCC(CNc2nc(=S)[nH]c3ccccc23)CC1 (stereo not given)	EBNA-1 inhibitor 30 | EBNA-1 inh conf 32 | ZTA counter trip inactive
CCN(C(=O)COC(=O)Cc1c[nH]c2ccccc12)C1CCS(=O)(=O)C1 (stereo not given)	none
COC1CCCN(Cc2cn(C)nc2-c2ccc(Oc3ccccc3)cc2)C1 (stereo not given)	none
Cc1[nH]n(-c2ccccc2)c(=O)c1C(=O)c1ccc(Cl)cc1	none
Cc1cnc2c(c1)C(=O)c1ccccc1-2	none
O=C1COc2ccc(C(=O)COC(=O)C3CCN(S(=O)(=O)c4cccs4)CC3)cc2N1	EBNA-1 inhibitor 35 | EBNA-1 inh conf inactive | ZTA counter trip inactive
COC(=O)c1cccc(CSC(=S)N2CCCC2)c1	none
CCOc1ccc(-n2c(=O)c3sccc3n(CC(=O)Nc3cccc(OC)c3)c2=O)cc1	EBNA-1 inhibitor 52 | EBNA-1 inh conf 31 | ZTA counter trip inactive
Cc1cccc(OCc2nnc(SCC(=O)Nc3cc(C)on3)n2C)c1	EBNA-1 inhibitor 31 | EBNA-1 inh conf inactive | ZTA counter trip inactive
O=C(Nc1ccc(N2CCN(c3ccc(C(F)(F)F)cn3)CC2)nc1)c1cccs1	EBNA-1 inhibitor 39 | EBNA-1 inh conf inactive | ZTA counter trip inactive
CCCCCNC(=O)C1CCC(Cn2c(=S)[nH]c3ccccc3c2=O)CC1 (stereo not given)	EBNA-1 inhibitor 44 | EBNA-1 inh conf inactive | ZTA counter trip inactive
COc1ccc(C(=O)Nc2nnc(Cc3cccs3)s2)cc1OC	EBNA-1 inhibitor 30 | EBNA-1 inh conf 52 | ZTA counter trip inactive
CCC(=O)Nc1ccc(Cl)c(NC(=S)NC(=O)c2cc3ccccc3o2)c1	EBNA-1 inhibitor 39 | EBNA-1 inh conf inactive | ZTA counter trip inactive
O=C(COc1ccc2ccccc2c1)NNC(=O)Cc1ccccc1	EBNA-1 inhibitor 28 (no result: UBC13 inh, Apaf-1 inh) | EBNA-1 inh conf 35 | ZTA counter trip inactive
O=C(CCN1C(=O)/C(=C/c2cccs2)SC1=S)NC1=NCCS1	EBNA-1 inhibitor 34 (no result: UBC13 inh, Apaf-1 inh) | EBNA-1 inh conf inactive | ZTA counter trip inactive
C[C@H](CO)N1C[C@H](C)[C@@H](CN(C)Cc2ccccc2)Oc2c(NC(=O)Cc3ccccc3)cccc2C1=O	none (no result: EBNA-1 inhibitor, ZTA DNA inh)
CCOc1cc(NS(=O)(=O)c2ccc(NC(C)=O)cc2)c(OCC)cc1NC(=O)c1cccs1	EBNA-1 inhibitor 41 | EBNA-1 inh conf 28 | ZTA counter trip inactive

Screening data from PubChem BioAssay.
